From ChEMBL document CHEMBL1129650, “Structure-activity relationships of novel hematoregulatory peptides” (1996)
Bridge positions count the residues as written; N and C are the ends. Square brackets hold non-standard residues; d marks the D form. Peptide text beside a SMILES is read from it. I, II: the chains in the order shown. pGlu = O=C1CC[C@@H](C(=O)O)N1

tested on: C6; assay: Relative potency for induction of Colony-Stimulating activity(CSA) of C6 stromal line.; format: functional, Mus musculus; design: reference not given here
In short: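 Murine C6 stromal cells (or subclone C6.4) were grown to confluence in RPMI with 10% FBS, then switched to serum-free medium with peptide (initially 0.001–1000 ng/mL, log doses, duplicate wells). Exposure was 1 h at 37 °C, followed by washing, and conditioned supernatant was collected 24 h later. Supernatant (10–2.5% v/v) plus C57Bl/6 femoral marrow went into 0.3% agar with 15% FBS for 7 days. Colonies of >50 cells were counted in triplicate. EC50 was taken from the ascending curve and expressed relative to the reference peptide.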

**Q.** For `NCCCC[C@H](NC(=O)[C@H](CCCC[C@H](NC(=O)[C@H](CC(=O)O)NC(=O)[C@H](CC(=O)O)NC(=O)[C@@H]1CCC(=O)N1)C(=O)N[C@@H](CCCCN)C(=O)O)NC(=O)[C@H](CC(=O)O)NC(=O)[C@H](CC(=O)O)NC(=O)[C@@H]1CCC(=O)N1)C(=O)O`, which Relative potency is on record?
**A.** 1

**Q.** How did the Relative potency turn out when `NC(=O)CC[C@H](NC(=O)[C@H](CC[C@H](NC(=O)[C@H](CO)NC(=O)[C@H](CO)NC(=O)c1ccccn1)C(=O)N[C@@H](CCC(N)=O)C(N)=O)NC(=O)[C@H](CO)NC(=O)[C@H](CO)NC(=O)c1ccccn1)C(N)=O` was run?
**A.** <1e-06

**Q.** How did the Relative potency turn out when `NCCCC[C@H](NC(=O)[C@@H](CCCC[C@@H](NC(=O)[C@H](CC(=O)O)NC(=O)[C@H](CCC(=O)O)NC(=O)[C@@H]1CCC(=O)N1)C(=O)N[C@@H](CCCCN)C(=O)O)NC(=O)[C@H](CC(=O)O)NC(=O)[C@H](CCC(=O)O)NC(=O)[C@@H]1CCC(=O)N1)C(=O)O` was run?
**A.** <1e-06

**Q.** For `NCCCC[C@H](NC(=O)[C@H](CCCC[C@H](NC(=O)[C@H](CC(=O)O)NC(=O)[C@H](CCC(=O)O)NC(=O)[C@@H]1CCC(=O)N1)C(=O)N[C@@H](CCCCN)C(N)=O)NC(=O)[C@H](CC(=O)O)NC(=O)[C@H](CCC(=O)O)NC(=O)[C@@H]1CCC(=O)N1)C(N)=O`, which Relative potency is on record?
**A.** 1

**Q.** For `NCCCC[C@H](NC(=O)[C@H](CCCC[C@H](NC(=O)[C@H](CCC(=O)O)NC(=O)[C@H](CCC(=O)O)NC(=O)[C@@H]1CCC(=O)N1)C(=O)N[C@@H](CCCCN)C(=O)O)NC(=O)[C@H](CCC(=O)O)NC(=O)[C@H](CCC(=O)O)NC(=O)[C@@H]1CCC(=O)N1)C(=O)O`, which Relative potency is on record?
**A.** 1

**Q.** `NCCCC[C@H](NC(=O)[C@H](CCCC[C@H](NC(=O)[C@H](CC(=O)O)NC(=O)[C@H](CCC(=O)O)NC(=O)[C@H]1CCC(=O)N1)C(=O)N[C@@H](CCCCN)C(=O)O)NC(=O)[C@H](CC(=O)O)NC(=O)[C@H](CCC(=O)O)NC(=O)[C@H]1CCC(=O)N1)C(=O)O` was tested. Which Relative potency did it give?
**A.** 0.0001

**Q.** `NCCCC[C@H](NC(=O)[C@H](CCCCCC[C@H](NC(=O)[C@H](CC(=O)O)NC(=O)[C@H](CCC(=O)O)NC(=O)[C@@H]1CCC(=O)N1)C(=O)N[C@@H](CCCCN)C(=O)O)NC(=O)[C@H](CC(=O)O)NC(=O)[C@H](CCC(=O)O)NC(=O)[C@@H]1CCC(=O)N1)C(=O)O` was tested. Which Relative potency did it give?
**A.** <1e-06

**Q.** How did the Relative potency turn out when `NCCCC[C@H](NC(=O)[C@H](CCCCC[C@H](NC(=O)[C@H](CC(=O)O)NC(=O)[C@H](CCC(=O)O)NC(=O)[C@@H]1CCC(=O)N1)C(=O)N[C@@H](CCCCN)C(=O)O)NC(=O)[C@H](CC(=O)O)NC(=O)[C@H](CCC(=O)O)NC(=O)[C@@H]1CCC(=O)N1)C(=O)O` was run?
**A.** <1e-06

**Q.** Which Relative potency does the source give for `NCCCC[C@H](NC(=O)[C@H](CCCC[C@H](NC(=O)[C@H](CC(=O)O)NC(=O)[C@H](CCC(=O)O)NC(=O)[C@@H]1CCCO1)C(=O)N[C@@H](CCCCN)C(=O)O)NC(=O)[C@H](CC(=O)O)NC(=O)[C@H](CCC(=O)O)NC(=O)[C@@H]1CCCO1)C(=O)O` here?
**A.** <1e-06

**Q.** How did the Relative potency turn out when `NCCCC[C@@H](NC(=O)[C@H](CCCC[C@H](NC(=O)[C@H](CC(=O)O)NC(=O)[C@H](CCC(=O)O)NC(=O)[C@@H]1CCC(=O)N1)C(=O)N[C@H](CCCCN)C(=O)O)NC(=O)[C@H](CC(=O)O)NC(=O)[C@H](CCC(=O)O)NC(=O)[C@@H]1CCC(=O)N1)C(=O)O` was run?
**A.** <1e-06

**Q.** Which Relative potency does the source give for `CCCC[C@H](NC(=O)[C@H](CCCC[C@H](NC(=O)[C@H](C)NC(=O)[C@H](CO)NC(=O)c1ccccn1)C(=O)N[C@@H](CCCC)C(N)=O)NC(=O)[C@H](C)NC(=O)[C@H](CO)NC(=O)c1ccccn1)C(N)=O` here?
**A.** <1e-06

**Q.** Which Relative potency does the source give for `NCCC[C@H](NC(=O)[C@H](CCCC[C@H](NC(=O)[C@H](CC(=O)O)NC(=O)[C@H](CCC(=O)O)NC(=O)[C@@H]1CCC(=O)N1)C(=O)N[C@@H](CCCN)C(=O)O)NC(=O)[C@H](CC(=O)O)NC(=O)[C@H](CCC(=O)O)NC(=O)[C@@H]1CCC(=O)N1)C(=O)O` here?
**A.** <1e-06

**Q.** With `NCCCC[C@H](NC(=O)[C@H](CC[C@H](NC(=O)[C@H](CC(=O)O)NC(=O)[C@H](CCC(=O)O)NC(=O)c1ccccn1)C(=O)N[C@@H](CCCCN)C(N)=O)NC(=O)[C@H](CC(=O)O)NC(=O)[C@H](CCC(=O)O)NC(=O)c1ccccn1)C(N)=O` as the molecule, how does the Relative potency read?
**A.** 100

**Q.** `NCCCC[C@H](NC(=O)[C@H](CCCC[C@H](NC(=O)[C@H](CC(=O)O)NC(=O)[C@H](CO)NC(=O)c1ccccn1)C(=O)N[C@@H](CCCCN)C(=O)O)NC(=O)[C@H](CC(=O)O)NC(=O)[C@H](CO)NC(=O)c1ccccn1)C(=O)O` was tested. Which Relative potency did it give?
**A.** 100

**Q.** For `NCCCC[C@H](NC(=O)[C@H](CCCC[C@H](NC(=O)[C@H](CC(=O)O)NC(=O)[C@H](CCC(=O)O)NC(=O)C1CCCCC1)C(=O)N[C@@H](CCCCN)C(=O)O)NC(=O)[C@H](CC(=O)O)NC(=O)[C@H](CCC(=O)O)NC(=O)C1CCCCC1)C(=O)O`, which Relative potency is on record?
**A.** <1e-06

**Q.** With `NCCCC[C@H](NC(=O)[C@H](CCCC[C@H](NC(=O)[C@H](CC(=O)O)NC(=O)[C@H](CCC(=O)O)NC(=O)c1cccs1)C(=O)N[C@@H](CCCCN)C(=O)O)NC(=O)[C@H](CC(=O)O)NC(=O)[C@H](CCC(=O)O)NC(=O)c1cccs1)C(=O)O` as the molecule, how does the Relative potency read?
**A.** <1e-06

**Q.** `NCCCC[C@H](NC(=O)[C@H](CCC(=O)O)NC(=O)[C@@H]1CCC(=O)N1)C(=O)N[C@@H](CCCC[C@H](NC(=O)[C@H](CCCCN)NC(=O)[C@H](CCC(=O)O)NC(=O)[C@@H]1CCC(=O)N1)C(=O)N[C@@H](CC(=O)O)C(=O)O)C(=O)N[C@@H](CC(=O)O)C(=O)O` was tested. Which Relative potency did it give?
**A.** < 1e-06

**Q.** For `NCCCC[C@H](NC(=O)[C@H](CCCC[C@H](NC(=O)[C@@H](CC(=O)O)NC(=O)[C@H](CCC(=O)O)NC(=O)[C@@H]1CCC(=O)N1)C(=O)N[C@@H](CCCCN)C(=O)O)NC(=O)[C@@H](CC(=O)O)NC(=O)[C@H](CCC(=O)O)NC(=O)[C@@H]1CCC(=O)N1)C(=O)O`, which Relative potency is on record?
**A.** <1e-06

**Q.** How did the Relative potency turn out when `NCCCC[C@H](NC(=O)[C@H](CCC[C@H](NC(=O)[C@H](CC(=O)O)NC(=O)[C@H](CCC(=O)O)NC(=O)[C@@H]1CCC(=O)N1)C(=O)N[C@@H](CCCCN)C(=O)O)NC(=O)[C@H](CC(=O)O)NC(=O)[C@H](CCC(=O)O)NC(=O)[C@@H]1CCC(=O)N1)C(=O)O` was run?
**A.** < 1e-06

**Q.** Which Relative potency does the source give for `NCCCC[C@H](NC(=O)[C@H](CCCC[C@H](NC(=O)[C@H](CC(=O)O)NC(=O)[C@H](CCC(=O)O)NC(=O)c1ccc2ccccc2n1)C(=O)N[C@@H](CCCCN)C(=O)O)NC(=O)[C@H](CC(=O)O)NC(=O)[C@H](CCC(=O)O)NC(=O)c1ccc2ccccc2n1)C(=O)O` here?
**A.** <1e-06

**Q.** For `NCCCC[C@@H](CO)NC(=O)[C@H](CCCC[C@H](NC(=O)[C@H](CC(=O)O)NC(=O)[C@H](CCC(=O)O)NC(=O)[C@@H]1CCC(=O)N1)C(=O)N[C@H](CO)CCCCN)NC(=O)[C@H](CC(=O)O)NC(=O)[C@H](CCC(=O)O)NC(=O)[C@@H]1CCC(=O)N1`, which Relative potency is on record?
**A.** <1e-06

**Q.** With `NCCCC[C@H](NC(=O)[C@H](CCCC[C@H](NC(=O)[C@H](CC(=O)O)NC(=O)[C@H](CO)NC(=O)[C@@H]1CCC(=O)N1)C(=O)N[C@@H](CCCCN)C(=O)O)NC(=O)[C@H](CC(=O)O)NC(=O)[C@H](CO)NC(=O)[C@@H]1CCC(=O)N1)C(=O)O` as the molecule, how does the Relative potency read?
**A.** 10

**Q.** Which Relative potency does the source give for `NCCCC[C@H](NC(=O)[C@H](CC[C@H](NC(=O)[C@H](CC(=O)O)NC(=O)[C@H](CCC(=O)O)NC(=O)[C@@H]1CCC(=O)N1)C(=O)N[C@@H](CCCCN)C(=O)O)NC(=O)[C@H](CC(=O)O)NC(=O)[C@H](CCC(=O)O)NC(=O)[C@@H]1CCC(=O)N1)C(=O)O` here?
**A.** 1000

**Q.** `N=C(N)NCCC[C@@H](NC(=O)[C@H](CCCC[C@H](NC(=O)[C@H](CC(=O)O)NC(=O)[C@H](CCC(=O)O)NC(=O)[C@@H]1CCC(=O)N1)C(=O)N[C@H](CCCNC(=N)N)C(=O)O)NC(=O)[C@H](CC(=O)O)NC(=O)[C@H](CCC(=O)O)NC(=O)[C@@H]1CCC(=O)N1)C(=O)O` was tested. Which Relative potency did it give?
**A.** <1e-06

**Q.** How did the Relative potency turn out when `NCCCC[C@H](NC(=O)[C@H](CC[C@H](NC(=O)[C@H](CC(=O)O)NC(=O)[C@H](CO)NC(=O)c1ccccn1)C(=O)N[C@@H](CCCCN)C(=O)O)NC(=O)[C@H](CC(=O)O)NC(=O)[C@H](CO)NC(=O)c1ccccn1)C(=O)O` was run?
**A.** 10000

**Q.** How did the Relative potency turn out when `NCCCC[C@H](NC(=O)[C@H](CSSC[C@H](NC(=O)[C@H](CC(=O)O)NC(=O)[C@H](CCC(=O)O)NC(=O)[C@@H]1CCC(=O)N1)C(=O)N[C@@H](CCCCN)C(=O)O)NC(=O)[C@H](CC(=O)O)NC(=O)[C@H](CCC(=O)O)NC(=O)[C@@H]1CCC(=O)N1)C(=O)O` (I: [pGlu]EDCK-OH / II: [pGlu]EDCK-OH; disulfide I:4-II:4) was run?
**A.** 0.01

**Q.** With `NCCCC[C@H](NC(=O)[C@H](CCCC[C@H](NC(=O)[C@H](CC(=O)O)NC(=O)[C@H](CCC(=O)O)NC(=O)[C@@H]1CCC(=O)N1)C(=O)N[C@@H](CCCCN)C(=O)O)NC(=O)[C@H](CC(=O)O)NC(=O)[C@H](CCC(=O)O)NC(=O)[C@@H]1CCC(=O)N1)C(=O)O` [GLASPIMOD] as the molecule, how does the Relative potency read?
**A.** 1
